Assay [1] concerns the target T1, Receptor-type tyrosine-protein kinase FLT3 (Homo sapiens, UniProt P36888).
T1 sequence (P36888 whole entry): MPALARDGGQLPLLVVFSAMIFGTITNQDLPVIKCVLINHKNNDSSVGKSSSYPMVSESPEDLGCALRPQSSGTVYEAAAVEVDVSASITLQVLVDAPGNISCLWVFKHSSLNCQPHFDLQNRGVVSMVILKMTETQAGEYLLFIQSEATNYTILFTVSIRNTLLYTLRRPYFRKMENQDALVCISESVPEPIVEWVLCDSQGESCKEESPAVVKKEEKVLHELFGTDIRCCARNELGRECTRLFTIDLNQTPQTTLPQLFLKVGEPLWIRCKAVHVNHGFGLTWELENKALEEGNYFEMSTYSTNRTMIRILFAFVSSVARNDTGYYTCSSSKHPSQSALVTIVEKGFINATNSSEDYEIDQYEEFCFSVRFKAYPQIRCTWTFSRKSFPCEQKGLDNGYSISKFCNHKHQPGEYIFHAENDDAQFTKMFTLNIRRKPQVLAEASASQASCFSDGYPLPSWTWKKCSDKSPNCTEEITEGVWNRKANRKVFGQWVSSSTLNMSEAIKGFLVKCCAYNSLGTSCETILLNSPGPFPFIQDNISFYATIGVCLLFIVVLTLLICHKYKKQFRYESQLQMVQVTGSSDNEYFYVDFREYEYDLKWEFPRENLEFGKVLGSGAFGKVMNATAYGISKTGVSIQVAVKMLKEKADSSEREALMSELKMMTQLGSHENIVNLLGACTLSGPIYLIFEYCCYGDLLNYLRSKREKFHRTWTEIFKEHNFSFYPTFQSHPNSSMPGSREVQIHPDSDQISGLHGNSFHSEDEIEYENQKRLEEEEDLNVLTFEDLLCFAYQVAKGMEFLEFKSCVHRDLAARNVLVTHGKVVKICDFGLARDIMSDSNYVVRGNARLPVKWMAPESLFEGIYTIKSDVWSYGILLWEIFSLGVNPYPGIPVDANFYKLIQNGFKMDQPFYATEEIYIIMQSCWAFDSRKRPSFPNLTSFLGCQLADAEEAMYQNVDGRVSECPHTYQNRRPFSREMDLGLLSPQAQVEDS
Kind of assay: Inhibition of wild type FLT3 (unknown origin) using Glu/Tyr peptide substrate incubated for 120 mins measured after 40 mins incubation under dark by ADP-glo based luminescence assay. The procedure, abridged: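 In-house ADP-Glo assay with poly(Glu,Tyr) 4:1 substrate in 40 mM Tris pH 7.5, 20 mM MgCl2, 50 µM DTT, 0.1 mg/mL BSA. Kinase at 20 nM. ADP-Glo reagent 40 min in the dark, detection reagent 30–40 min, then luminescence. Ki was derived from IC50 by Cheng-Prusoff.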

Assay [2] concerns the target Cyclin-dependent kinase 1/cyclin B1 (Homo sapiens, UniProt P06493). Put plainly: Inhibition of CDK1/cyclin B (unknown origin) using histone 1 protein substrate incubated for 120 mins measured after 40 mins incubation under dark by ADP-glo based luminescence assay. The assay is classed as protein-complex assay. Put shortly: (§1)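 In-house ADP-Glo assay with 2 mM DMSO stocks. Kinases were CDK1/cyclin B at 1 nM, CDK2/cyclin E1 at 10 nM and CDK7/cyclin H/MAT1 at 40 nM. Substrate was histone 1 for CDK1 and CDK2, and a RNA pol II CTD peptide for CDK7. Compound at 8–10 concentrations, 1:3 serial, final DMSO 0.5%. Reactions ran 60–120 min at room temperature, then ADP-Glo reagent 40 min in the dark, then detection reagent 40 min, read by luminescence. Ki was derived from IC50 by Cheng-Prusoff.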
For orientation: ADP-Glo first removes unused ATP, then detects ADP through luciferase.

Assay [3] concerns the target Cyclin-dependent kinase 2/cyclin E1 (Homo sapiens, UniProt P24941). Put plainly: Inhibition of CDK2/cyclin E (unknown origin) using histone 1 protein substrate incubated for 120 mins measured after 40 mins incubation under dark by ADP-glo based luminescence assay. The assay is classed as protein-complex assay. Put shortly:
as §1

In assay [4] the target is CDK7/Cyclin H/MNAT1 (Homo sapiens, UniProt P50613). Kind of assay: Inhibition of CDK7/cyclin H/MAT1 (unknown origin) using HYSPTSPSYSPTSPSYSPTSPSKKKK-O substrate incubated for 120 mins measured after 40 mins incubation under dark by ADP-glo based luminescence assay. In kind it is protein-complex assay. Put shortly:
as §1

For assay [5], the system named is MV4-11. Kind of assay: Antiproliferative activity against human MV4-11 cells incubated for 72 hrs by resazurin assay. In kind it is functional. Put shortly: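 Cells seeded and pre-incubated 24 h at 37 °C, 5% CO2, then given a five-fold dilution series of compound (from 10 mM DMSO stock) in medium, in triplicate. Resazurin added after 72 h exposure, 4 h in dark at 37 °C. Fluorescence read at 570/585 nm, normalised to DMSO vehicle. GI50 by non-linear regression; mean ± SD of at least two replicates.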

The target of assay [6] is Receptor-type tyrosine-protein kinase FLT3 (Homo sapiens, UniProt P36888, ITD). Kind of assay: Inhibition of FLT3 ITD mutant (unknown origin) using Glu/Tyr peptide substrate incubated for 80 mins measured after 40 mins incubation under dark by ADP-glo based luminescence assay.

pKi: −log10 of the molar value.

Chain of Cyclin-dependent kinase 1/cyclin B1 (P06493 whole entry): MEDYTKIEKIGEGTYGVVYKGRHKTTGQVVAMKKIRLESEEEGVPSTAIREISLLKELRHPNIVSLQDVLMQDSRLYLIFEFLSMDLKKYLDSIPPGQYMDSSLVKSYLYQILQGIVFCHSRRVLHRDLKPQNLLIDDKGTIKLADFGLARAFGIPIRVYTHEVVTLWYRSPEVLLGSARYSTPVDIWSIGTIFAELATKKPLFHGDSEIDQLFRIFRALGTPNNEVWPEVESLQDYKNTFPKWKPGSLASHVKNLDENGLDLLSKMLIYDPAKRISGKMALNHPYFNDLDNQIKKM
Chain of Cyclin-dependent kinase 1/cyclin B1 (P14635 whole entry, further chain): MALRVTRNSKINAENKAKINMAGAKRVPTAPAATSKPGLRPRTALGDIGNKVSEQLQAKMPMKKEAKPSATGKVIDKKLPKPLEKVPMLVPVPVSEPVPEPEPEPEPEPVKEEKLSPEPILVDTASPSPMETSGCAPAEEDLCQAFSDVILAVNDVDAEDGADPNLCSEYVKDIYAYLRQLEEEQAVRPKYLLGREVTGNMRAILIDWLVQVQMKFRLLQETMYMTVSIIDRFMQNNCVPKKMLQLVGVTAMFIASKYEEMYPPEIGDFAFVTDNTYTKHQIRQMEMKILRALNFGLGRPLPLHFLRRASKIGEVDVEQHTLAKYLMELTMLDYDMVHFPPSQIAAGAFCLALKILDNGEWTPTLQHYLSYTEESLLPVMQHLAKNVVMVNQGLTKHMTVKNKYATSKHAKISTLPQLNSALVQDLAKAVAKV
Chain of CDK7/Cyclin H/MNAT1 (P51946 whole entry): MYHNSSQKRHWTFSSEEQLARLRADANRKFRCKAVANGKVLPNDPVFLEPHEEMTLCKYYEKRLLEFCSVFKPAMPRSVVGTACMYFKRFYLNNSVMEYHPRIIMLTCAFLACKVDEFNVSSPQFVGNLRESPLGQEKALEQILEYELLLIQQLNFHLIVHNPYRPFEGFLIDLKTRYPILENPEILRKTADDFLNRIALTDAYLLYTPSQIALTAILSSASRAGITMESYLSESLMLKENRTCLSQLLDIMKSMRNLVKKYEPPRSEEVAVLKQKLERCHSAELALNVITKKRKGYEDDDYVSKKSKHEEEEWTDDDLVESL
Chain of CDK7/Cyclin H/MNAT1 (P50613 whole entry): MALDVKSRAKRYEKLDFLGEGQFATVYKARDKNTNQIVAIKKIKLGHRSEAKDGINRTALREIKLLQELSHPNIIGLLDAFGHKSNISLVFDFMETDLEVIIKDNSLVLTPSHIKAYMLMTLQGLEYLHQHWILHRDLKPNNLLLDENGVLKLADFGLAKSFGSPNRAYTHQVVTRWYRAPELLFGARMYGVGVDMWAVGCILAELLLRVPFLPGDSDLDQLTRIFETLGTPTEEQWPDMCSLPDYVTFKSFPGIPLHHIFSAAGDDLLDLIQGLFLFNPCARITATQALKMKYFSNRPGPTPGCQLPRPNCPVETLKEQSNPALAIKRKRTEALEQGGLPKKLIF
Chain of CDK7/Cyclin H/MNAT1 (P51948 whole entry, further chain): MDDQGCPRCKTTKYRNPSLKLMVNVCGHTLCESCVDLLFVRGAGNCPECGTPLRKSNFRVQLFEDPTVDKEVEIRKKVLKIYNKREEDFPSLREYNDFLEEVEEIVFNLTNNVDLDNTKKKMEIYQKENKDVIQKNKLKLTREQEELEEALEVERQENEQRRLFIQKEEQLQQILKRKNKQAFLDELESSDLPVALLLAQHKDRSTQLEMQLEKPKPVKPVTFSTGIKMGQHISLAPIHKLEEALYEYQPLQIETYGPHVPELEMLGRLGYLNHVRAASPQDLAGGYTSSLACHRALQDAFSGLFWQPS

In the case of `CC(=O)N1CCCN(c2cccc(Nc3nccc(-c4cnc5n(C)cccc4-5)n3)c2)CC1`, the pKi is 9.00 in assay [1]; 5.76 in assay [2]; less than 5.30 in assay [3]; less than 5.30 in assay [4]; 9.15 in assay [6]. In assay [5], the GI50 was 24 nM.

`CC(=O)N1CCCN(c2cccc(Nc3nccc(-c4n[nH]c5ccccc45)n3)c2)CC1`: the negative-log Ki (pKi) was 9.00 in assay [1]; 6.14 in assay [2]; less than 5.30 in assay [3]; less than 5.30 in assay [4]; 9.22 in assay [6]. Moreover, it took 18 nM to inhibit growth in assay [5] by half (GI50).

`CN1CCN(c2cccc(Nc3nccc(-c4c[nH]c5ncccc45)n3)c2)CC1`: the pKi in assay [1] was 8.40; in assay [2] it was 6.27; in assay [3], 7.08; in assay [4] it was 6.85; in assay [6] it was 8.70. The GI50 in assay [5] was found to be 5 nM.

In the case of `CC(=O)N1CCCN(c2cccc(Nc3nccc(-c4c[nH]c5ncccc45)n3)c2)CC1`, the pKi in assay [1] was 9.40; in assay [2], 7.29; in assay [3] it was 7.51; in assay [4] it was 7.54; in assay [6] it was 10.00. Besides, the GI50 in assay [5] was found to be 20 nM.

For `CC(=O)N1CCN(c2ccc(Nc3nccc(-c4nn(C)c5ccccc45)n3)cc2)CC1`, the pKi in assay [1] was 6.05; in assay [2] it was less than 5.30; in assay [3], less than 5.30; in assay [4], less than 5.30; in assay [6], 6.56. In addition, in assay [5], it took 181 nM to inhibit growth by half (GI50).

With `CC(=O)N1CCN(c2ccc(Nc3nccc(-c4c[nH]c5ccccc45)n3)cc2)CC1`, the pKi in assay [1] was 7.66; in assay [2] it was less than 5.30; in assay [3], less than 5.30; in assay [4], less than 5.30; in assay [6] it was 7.96. Also, growth in assay [5] was halved (GI50) at 33 nM.

As for `CC(=O)N1CCN(c2ccc(Nc3ncc(C#N)c(-c4c[nH]c5ccccc45)n3)cc2)CC1`, the pKi in assay [1] was 8.40; in assay [2], 5.39; in assay [3], less than 5.30; in assay [4], 6.37; in assay [6], 9.40. The molecule also had a GI50 in assay [5] of 4 nM.

Turning to `CCc1nc(C(N)=O)c(Nc2ccc(N3CCC(N4CCN(C)CC4)CC3)c(OC)c2)nc1NC1CCOCC1` [GILTERITINIB], the pKi is less than 5.30 in assay [2], 5.83 in assay [3] and less than 5.30 in assay [4]. In assay [5], this molecule displayed a GI50 of 2 nM.

`CC(=O)N1CCN(c2ccc(Nc3nccc(-c4cn(S(=O)(=O)c5ccc(C)cc5)c5ccccc45)n3)cc2)CC1`: the pKi in assay [1] is less than 5.30; in assay [2], less than 5.30; in assay [3], less than 5.30; in assay [4], less than 5.30; in assay [6] it was 6.89. Moreover, growth in assay [5] was halved (GI50) at 1560 nM.

`CC(=O)N1CCN(c2ccc(Nc3ncc(C#N)c(-c4c(C)[nH]c5ccccc45)n3)cc2)CC1`: the pKi in assay [1] is 6.92; in assay [2], less than 5.30; in assay [3], 5.66; in assay [4] it was 6.27; in assay [6], 8.70. The molecule further returned a GI50 in assay [5] of 390 nM.

Take `CC(=O)N1CCN(c2ccc(Nc3ncc(C#N)c(-c4cn(C)c5ccccc45)n3)cc2)CC1`: the pKi in assay [1] is 7.43; in assay [2] it was 5.80; in assay [3], 5.95; in assay [4] it was 5.79; in assay [6], 8.15. In assay [5], this molecule showed a GI50 of 30 nM.

Consider `CC(=O)N1CCCN(c2cccc(Nc3nccc(-c4c[nH]c5cccnc45)n3)c2)CC1`, for which the pKi in assay [1] was 6.82; in assay [2] it was less than 5.30; in assay [3] it was less than 5.30; in assay [4], less than 5.30; in assay [6] it was 6.97. Moreover, the concentration for 50% growth inhibition (GI50) in assay [5] came to 688 nM.

Regarding `CC(=O)N1CCN(c2ccc(Nc3nccc(-c4c[nH]c5ncccc45)n3)cc2)CC1`, the pKi in assay [1] is 9.10; in assay [2], 7.04; in assay [3], 7.31; in assay [4] it was less than 5.30; in assay [6], 10.00. The GI50 in assay [5] is less than 1 nM.

`CN1CCN(c2cccc(Nc3nccc(-c4cn(C)c5ncccc45)n3)c2)CC1`: the negative-log Ki (pKi) in assay [1] was 7.40; in assay [2] it was less than 5.30; in assay [3], 6.01; in assay [4], less than 5.30; in assay [6], 7.89. Besides, the 50% growth inhibitory concentration (GI50) in assay [5] turned out to be 24 nM.

Take `CC(=O)N1CCN(c2ccc(Nc3nccc(-c4n[nH]c5ccccc45)n3)cc2)CC1`: the pKi is less than 5.30 in assay [1]; less than 5.30 in assay [2]; less than 5.30 in assay [3]; less than 5.30 in assay [4]; 6.68 in assay [6]. The same molecule showed a GI50 in assay [5] of 346 nM.

`CC(=O)N1CCN(c2ccc(Nc3nccc(-c4c[nH]c5cccnc45)n3)cc2)CC1`: the pKi is 7.49 in assay [1]; less than 5.30 in assay [2]; less than 5.30 in assay [3]; less than 5.30 in assay [4]; 8.40 in assay [6]. This molecule returned a GI50 in assay [5] of 420 nM.

Consider `CN1CCN(c2cccc(Nc3nccc(-c4c[nH]c5cccnc45)n3)c2)CC1`, for which the pKi in assay [1] was 6.66; in assay [2], less than 5.30; in assay [3], less than 5.30; in assay [4], less than 5.30; in assay [6], 7.70. In assay [5], this molecule gave a GI50 of 405 nM.

With `CC(=O)N1CCN(c2ccc(Nc3nccc(-c4cn(C)c5ccccc45)n3)cc2)CC1`, the pKi in assay [1] was 6.83; in assay [2], less than 5.30; in assay [3] it was less than 5.30; in assay [4] it was less than 5.30; in assay [6], 6.88. The same molecule displayed a GI50 in assay [5] of 252 nM.

By pKi is commonly meant −log10 of the Ki, conventionally taken in molar units. For orientation: GI50 means the concentration at which growth is held to half of that of the control.

The values are drawn from ChEMBL document CHEMBL4813946, “Discovery of novel 4-azaaryl-N-phenylpyrimidin-2-amine derivatives as potent and selective FLT3 inhibitors for acute myeloid leukaemia with FLT3 mutations” (Eur J Med Chem, 2021).
